Experimental data from ChEMBL document CHEMBL1212853, “New chloro,fluorobenzylindole derivatives as integrase strand-transfer inhibitors (INSTIs) and their mode of action” (Bioorg Med Chem, 2010).

Columns and labels:
[1] = system: Human immunodeficiency virus 1; assay: Antiviral activity against HIV1 infected in human MT4 cells assessed as inhibition of virus-induced cytopathic effect; type: functional, organism-based; conditions: Human immunodeficiency virus 1, MT4
How it was run: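 MT-4/MTT assay: MT-4 cells were infected with 100–300 CCID50 of an HIV-1 IIIB stock, titrated on MT-4 cells, in the presence of fivefold serial compound dilutions. Cell protection from virus-induced cytopathic effect was read spectrophotometrically as MTT reduction to formazan by viable cells. EC50 is the concentration giving 50% protection. Averages ± SD.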

[2] = system: MT4; assay: Cytotoxicity against human MT4 cells by MTT assay; type: cell-based
How it was run: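 Run in parallel with the antiviral MT-4/MTT assay, using fivefold serial compound dilutions. Viability was read spectrophotometrically as MTT reduction to formazan by mitochondrial dehydrogenase. CC50 is the concentration reducing MT-4 viability by 50%. Averages ± SD.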

[3] = Selectivity index, ratio of CC50 for human MT4 cells to EC50 for HIV1 cells; type: toxicity, cell-based; conditions: read-out: Selectivity Index
How it was run: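 MT-4/MTT assay in human MT-4 lymphocytes. Cells were infected with 100–300 CCID50 of HIV-1 strain IIIB, titrated on MT-4 cells, in the presence of fivefold serial compound dilutions. Viability was read spectrophotometrically as MTT reduced to formazan. EC50 is 50% protection against virus-induced cytopathic effect; CC50 was determined in parallel. SI is calculated as CC50/EC50.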

[4] = biological target: T1, Human immunodeficiency virus type 1 integrase (Human immunodeficiency virus 1, UniProt Q7ZJM1)
[5] = biological target: T1, Human immunodeficiency virus type 1 integrase; remark: listed apart in the source

T1 sequence (Q7ZJM1 whole entry): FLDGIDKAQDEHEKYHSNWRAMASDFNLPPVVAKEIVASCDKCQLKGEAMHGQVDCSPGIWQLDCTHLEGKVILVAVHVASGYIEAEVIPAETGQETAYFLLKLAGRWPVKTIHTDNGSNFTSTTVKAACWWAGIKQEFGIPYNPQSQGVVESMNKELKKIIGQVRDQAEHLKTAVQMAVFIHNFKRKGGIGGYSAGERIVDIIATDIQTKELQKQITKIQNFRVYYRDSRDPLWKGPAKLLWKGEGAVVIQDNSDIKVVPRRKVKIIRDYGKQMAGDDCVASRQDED

| Structure (SMILES) | EC50 [1] | EC50 [2] | selectivity ratio [3] | IC50 [4] | IC50 [5] |
| --- | --- | --- | --- | --- | --- |
| COc1cccc2c1c(C(=O)/C=C(\O)C(=O)O)cn2Cc1cccc(Cl)c1 | 0.64 µM | 30.2 µM | 47 | 0.13 µM | 0.03 µM |
| COc1cccc2c1c(C(=O)/C=C(\O)C(=O)O)cn2Cc1ccc(Cl)cc1 | 20.6 µM | 33.5 µM | 2 | 1.02 µM | 0.59 µM |
| COc1cccc2c1c(C(=O)/C=C(\O)C(=O)O)cn2Cc1cccc(F)c1Cl | 0.36 µM | 6.5 µM | 18 | 5.24 µM | 12.7 µM |
| COc1cccc2c1c(C(=O)/C=C(\O)C(=O)O)cn2Cc1ccc(F)cc1Cl | 4.3 µM | 47.2 µM | 11 | 0.54 µM | 0.06 µM |
| COc1cccc2c1c(C(=O)/C=C(\O)C(=O)O)cn2Cc1cc(F)ccc1Cl | 3.3 µM | 26.3 µM | 8 | 0.42 µM | 0.27 µM |
| COc1cccc2c1c(C(=O)/C=C(\O)C(=O)O)cn2Cc1c(F)cccc1Cl | 0.56 µM | 62 µM | 111 | 0.53 µM | 0.13 µM |
| COc1cccc2c1c(C(=O)/C=C(\O)C(=O)O)cn2Cc1cccc(Cl)c1F | 0.43 µM | 15 µM | 35 | 0.74 µM | 0.03 µM |
| COc1cccc2c1c(C(=O)/C=C(\O)C(=O)O)cn2Cc1ccc(F)c(Cl)c1 | 0.43 µM | 31.7 µM | 74 | 0.04 µM | 0.12 µM |
| COc1cccc2c1c(C(=O)/C=C(\O)C(=O)O)cn2Cc1cc(F)cc(Cl)c1 | 0.52 µM | 32.1 µM | 62 | 0.24 µM | 0.25 µM |
| COc1cccc2c1c(C(=O)/C=C(\O)C(=O)O)cn2Cc1cc(Cl)ccc1F | 4.17 µM | 10.8 µM | 3 | 0.32 µM | 0.09 µM |
| COc1cccc2c1c(C(=O)/C=C(\O)C(=O)O)cn2Cc1ccc(Cl)cc1F | > 22.5 µM | 23 µM | < 1 | 2.53 µM | 5.52 µM |
| COc1cccc2c1c(C(=O)/C=C(\O)C(=O)O)cn2Cc1ccc(Cl)c(F)c1 | > 23.3 µM | 23.3 µM | < 1 | 3.33 µM | 4.58 µM |
| CCOC(=O)/C(O)=C/C(=O)c1cn(Cc2ccccc2Cl)c2cccc(OC)c12 | 2.51 µM | 34.5 µM | 14 | 13.1 µM | 0.73 µM |
| CCOC(=O)/C(O)=C/C(=O)c1cn(Cc2cccc(Cl)c2)c2cccc(OC)c12 | 3.25 µM | 52.9 µM | 17 | 4.78 µM | 2.89 µM |
| CCOC(=O)/C(O)=C/C(=O)c1cn(Cc2ccc(Cl)cc2)c2cccc(OC)c12 | 41.3 µM | 41.3 µM | 1 | 5.78 µM | 8.26 µM |
| CCOC(=O)/C(O)=C/C(=O)c1cn(Cc2cccc(F)c2Cl)c2cccc(OC)c12 | 2.52 µM | 18.5 µM | 7 | 1.39 µM | 9.2 µM |
| CCOC(=O)/C(O)=C/C(=O)c1cn(Cc2ccc(F)cc2Cl)c2cccc(OC)c12 | 4.06 µM | 51.4 µM | 13 | 1.74 µM | 2.56 µM |
| CCOC(=O)/C(O)=C/C(=O)c1cn(Cc2cc(F)ccc2Cl)c2cccc(OC)c12 | 16.4 µM | 39.6 µM | 3 | 2.7 µM | 2.94 µM |
| CCOC(=O)/C(O)=C/C(=O)c1cn(Cc2c(F)cccc2Cl)c2cccc(OC)c12 | 4.66 µM | 25.4 µM | 5 | 2.86 µM | 1.2 µM |
| CCOC(=O)/C(O)=C/C(=O)c1cn(Cc2cccc(Cl)c2F)c2cccc(OC)c12 | 2.31 µM | 46.9 µM | 20 | 1.37 µM | 0.74 µM |
| CCOC(=O)/C(O)=C/C(=O)c1cn(Cc2ccc(F)c(Cl)c2)c2cccc(OC)c12 | 1.87 µM | 49.3 µM | 26 | 0.36 µM | 0.07 µM |
| CCOC(=O)/C(O)=C/C(=O)c1cn(Cc2cc(F)cc(Cl)c2)c2cccc(OC)c12 | 4.27 µM | 58.2 µM | 14 | 1.3 µM | 3.17 µM |
| CCOC(=O)/C(O)=C/C(=O)c1cn(Cc2cc(Cl)ccc2F)c2cccc(OC)c12 | 18.1 µM | 18.1 µM | 1 | 1.61 µM | 0.89 µM |
| CCOC(=O)/C(O)=C/C(=O)c1cn(Cc2ccc(Cl)cc2F)c2cccc(OC)c12 | > 17 µM | 17 µM | < 1 | 1.15 µM | 3.32 µM |
| CCOC(=O)/C(O)=C/C(=O)c1cn(Cc2ccc(Cl)c(F)c2)c2cccc(OC)c12 | > 63.7 µM | 63.7 µM | < 1 | 5.05 µM | 20.4 µM |
| COc1cccc2c1c(C(=O)/C=C(\O)C(=O)O)cn2Cc1ccccc1Cl | 0.42 µM | 27 µM | 64 | 0.71 µM | 0.52 µM |
| COc1cc2c(cc1Cc1cccc(Cl)c1F)c(=O)c(C(=O)O)cn2[C@H](CO)C(C)C |  | 2.12 µM |  |  |  |
| Cc1nnc(C(=O)NC(C)(C)c2nc(C(=O)NCc3ccc(F)cc3)c(O)c(=O)n2C)o1 |  | > 18 µM |  |  |  |
| COc1cccc2c1c(C(=O)/C=C(\O)C(=O)O)cn2Cc1ccc(F)cc1 |  | 41.1 µM | 70 |  |  |
